In data set [1] the target is T1, Broad substrate specificity ATP-binding cassette transporter ABCG2 (Homo sapiens, UniProt Q9UNQ0).
T1 sequence (Q9UNQ0 whole entry): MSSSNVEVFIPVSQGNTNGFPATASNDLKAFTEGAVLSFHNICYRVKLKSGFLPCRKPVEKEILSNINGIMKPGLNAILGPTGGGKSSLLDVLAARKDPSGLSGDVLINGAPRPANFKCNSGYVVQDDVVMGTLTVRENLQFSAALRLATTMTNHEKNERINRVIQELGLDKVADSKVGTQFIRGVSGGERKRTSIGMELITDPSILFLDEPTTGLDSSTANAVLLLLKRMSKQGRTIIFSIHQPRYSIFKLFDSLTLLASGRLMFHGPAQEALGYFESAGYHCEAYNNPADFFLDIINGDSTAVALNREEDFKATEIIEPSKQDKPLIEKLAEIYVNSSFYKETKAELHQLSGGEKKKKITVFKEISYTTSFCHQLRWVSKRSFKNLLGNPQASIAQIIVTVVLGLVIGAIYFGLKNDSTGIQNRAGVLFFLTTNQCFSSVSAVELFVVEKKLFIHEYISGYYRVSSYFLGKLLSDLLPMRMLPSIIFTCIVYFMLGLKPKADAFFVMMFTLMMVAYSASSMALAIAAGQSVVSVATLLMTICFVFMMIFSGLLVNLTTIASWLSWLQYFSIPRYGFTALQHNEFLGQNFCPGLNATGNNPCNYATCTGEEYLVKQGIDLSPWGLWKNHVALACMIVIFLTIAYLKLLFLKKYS
As to the kind of experiment: Inhibition of ABCG2 (unknown origin) transfected in HEK293 cells assessed as inhibition of mitoxantrone efflux at 5 uM after 30 mins in presence of 0.1 uM chromone 1 by flow cytometry. It counts as cell-based. (In general: In flow cytometry, cells or beads pass a laser one at a time.)

Data set [2] has as its target T2, ABCG2 ATPase (Homo sapiens, UniProt Q9UNQ0).
T2 sequence (Q9UNQ0 whole entry): T1 sequence (Q9UNQ0 whole entry)
As to the kind of experiment: Activation of human ABCG2 transfected in Sf9 insect cells assessed as stimulation of basal ATPase activity in absence of substrate drug after 30 mins by colorimetry. The settings on record: Sf9 insect cells transfected with human ABCG2, read-out: FC. The method, boiled down: (§1)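 Cholesterol-loaded membranes from Sf9 cells overexpressing human ABCG2 (0.5 mg/mL; 10 μg/sample) in 50 mM Tris-HCl, 50 mM NaCl, pH 8.0, with or without 0.33 mM orthovanadate, no transport substrate; started with 3.9 mM ATP-Mg, 30 min at 37 °C; stopped with SDS; phosphate released read with molybdate/ascorbic acid at 880 nm; vanadate-sensitive basal activity taken as 100%.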

Data set [3] deals with T1, Broad substrate specificity ATP-binding cassette transporter ABCG2. Nature of the data set: Inhibition of ABCG2 (unknown origin)-mediated mitoxantrone efflux transfected in HEK293 cells assessed as potentiation of mitoxantrone-induced cytotoxicity at 0.1 uM after 72 hrs by MTT assay. Conditions: hek293, 72 h; call rule not given here. The data set is classed as cell-based. The essentials:
(§2)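 HEK293-ABCG2 and vector-control HEK293-pcDNA3.1 cells were seeded at 1 × 10⁴/well and grown 24 h, then exposed 72 h to mitoxantrone (0–25 nM). ABCG2 cells were also given bis-chalcone at 0.1 or 0.5 μM. MTT was added for 4 h, formazan dissolved in DMSO/ethanol (1:1) and read at 570 nm. IC50 = mitoxantrone concentration giving 50% survival.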
Background: Tetrazolium dyes change colour on reduction, which living cells bring about.

In data set [4] the test system is ATP-binding cassette sub-family G member 2 (Homo sapiens). Nature of the data set: Inhibition of ABCG2-mediated mitoxantrone efflux in mitoxantrone-selected human PANC1 cells overexpressing ABCG2. Conditions: PANC-1.
Data set [5] has as its target ATP-dependent translocase ABCB1 (Homo sapiens, UniProt P08183). Nature of the data set: Inhibition of ABCB1 (unknown origin) transfected in mouse NIH/3T3 cells assessed as inhibition of mitoxantrone efflux up to 10 uM after 30 mins by flow cytometry relative to control. The data set is classed as cell-based. The settings on record: nih/3t3, 0.5 h. The method, boiled down: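 NIH-3T3-ABCB1 cells (1.5 × 10⁵/well, 48 h, kept in 60 ng/mL colchicine) were given 5 μM mitoxantrone for 30 min at 37 °C with bis-chalcone at 1 or 10 μM. Fluorescence was read by FL4 flow cytometry, ≥10 000 events. Inhibition was expressed relative to parental NIH-3T3 cells, whose maximal accumulation was taken as complete inhibition.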

Data set [6] has as its target T1, Broad substrate specificity ATP-binding cassette transporter ABCG2. Nature of the data set: Inhibition of human ABCG2 ATPase activity transfected in Sf9 insect cells using quercetin as substrate after 30 mins by colorimetry relative to control. The method, boiled down:
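Vanadate-sensitive ATPase of cholesterol-loaded human ABCG2 Sf9 membranes (0.5 mg/mL; 10 μg/sample), 50 mM Tris-HCl/50 mM NaCl pH 8.0, with 2 μM quercetin. ATP-Mg 3.9 mM, 30 min, 37 °C. Phosphate measured colorimetrically at 880 nm. Coupled activity = total minus basal, taken as 100%. IC50 is the concentration giving 50% inhibition.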

Data set [7] deals with HEK293. As to the kind of experiment: Cytotoxicity against HEK293 cells overexpressing ABCG2 at 0.1 uM after 72 hrs by MTT assay. The data set is classed as ADME, cell-based. The settings on record: human, hek293, 72 h. The method, boiled down:
as §2

Data set [8] in a line: Selectivity ratio of EC50 for human H23 cells overexpressing ABCG2 to EC50 for human H460 cells overexpressing ABCG2. The data set is classed as functional.
For data set [9], the target named is T3, ABCG2 (Homo sapiens, UniProt Q9UNQ0).
T3 sequence (Q9UNQ0 whole entry): T1 sequence (Q9UNQ0 whole entry)
Nature of the data set: Inhibition of ABCG2 (unknown origin) transfected in HEK293 cells assessed as inhibition of mitoxantrone efflux at 5 uM after 30 mins by flow cytometry relative to control. The data set is classed as cell-based. Conditions: HEK293 cells transfected with ABCG2, probe mitoxantrone. The essentials: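 HEK293-ABCG2 cells (1.5 × 10⁵/well, grown 48 h) exposed to 5 μM mitoxantrone for 30 min at 37 °C with compound (increasing concentrations up to 10 μM); washed, trypsinized, FL4 flow cytometry, ≥10 000 events.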

The subject of data set [10] is PANC-1. As to the kind of experiment: Selectivity ratio of EC50 for human PANC1 cells overexpressing ABCG2 to EC50 for human H460 cells overexpressing ABCG2. The data set is classed as functional.
For data set [11], the target named is T1, Broad substrate specificity ATP-binding cassette transporter ABCG2. As to the kind of experiment: Inhibition of ABCG2 (unknown origin) transfected in HEK293 cells assessed as inhibition of mitoxantrone efflux at 5 uM after 30 mins in presence of 0.02 uM Ko143 by flow cytometry. The data set is classed as cell-based.
Data set [12] has the same target. Nature of the data set: Inhibition of ABCG2 (unknown origin) transfected in HEK293 cells assessed as inhibition of mitoxantrone efflux after 30 mins by flow cytometry relative to control. The data set is classed as cell-based.
Data set [13] deals with Multidrug resistance-associated protein 1 (Homo sapiens, UniProt P33527). Nature of the data set: Inhibition of ABCC1 (unknown origin) transfected in HEK293 cells assessed as inhibition of calcein-AM efflux up to 10 uM after 30 mins by flow cytometry relative to control. It counts as cell-based. Conditions: hek293, 0.5 h. The essentials: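 HEK293-ABCC1 cells (2 × 10⁵/well, kept in 200 μg/mL hygromycin B) were exposed to 0.2 μM calcein-AM for 30 min at 37 °C with bis-chalcone at 1 or 10 μM. Calcein was read by FL1 flow cytometry, ≥10 000 events. Inhibition was expressed relative to HEK293/pcDNA5 cells, whose maximal accumulation equals complete inhibition.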

Data set [14] addresses T1, Broad substrate specificity ATP-binding cassette transporter ABCG2. As to the kind of experiment: Inhibition of human ABCG2 transfected in Sf9 insect cells assessed as inhibition of basal ATPase activity in absence of substrate drug after 30 mins by colorimetry. The settings on record: sf9, 0.5 h. The method, boiled down:
as §1

Chain of Multidrug resistance-associated protein 1 (P33527 whole entry): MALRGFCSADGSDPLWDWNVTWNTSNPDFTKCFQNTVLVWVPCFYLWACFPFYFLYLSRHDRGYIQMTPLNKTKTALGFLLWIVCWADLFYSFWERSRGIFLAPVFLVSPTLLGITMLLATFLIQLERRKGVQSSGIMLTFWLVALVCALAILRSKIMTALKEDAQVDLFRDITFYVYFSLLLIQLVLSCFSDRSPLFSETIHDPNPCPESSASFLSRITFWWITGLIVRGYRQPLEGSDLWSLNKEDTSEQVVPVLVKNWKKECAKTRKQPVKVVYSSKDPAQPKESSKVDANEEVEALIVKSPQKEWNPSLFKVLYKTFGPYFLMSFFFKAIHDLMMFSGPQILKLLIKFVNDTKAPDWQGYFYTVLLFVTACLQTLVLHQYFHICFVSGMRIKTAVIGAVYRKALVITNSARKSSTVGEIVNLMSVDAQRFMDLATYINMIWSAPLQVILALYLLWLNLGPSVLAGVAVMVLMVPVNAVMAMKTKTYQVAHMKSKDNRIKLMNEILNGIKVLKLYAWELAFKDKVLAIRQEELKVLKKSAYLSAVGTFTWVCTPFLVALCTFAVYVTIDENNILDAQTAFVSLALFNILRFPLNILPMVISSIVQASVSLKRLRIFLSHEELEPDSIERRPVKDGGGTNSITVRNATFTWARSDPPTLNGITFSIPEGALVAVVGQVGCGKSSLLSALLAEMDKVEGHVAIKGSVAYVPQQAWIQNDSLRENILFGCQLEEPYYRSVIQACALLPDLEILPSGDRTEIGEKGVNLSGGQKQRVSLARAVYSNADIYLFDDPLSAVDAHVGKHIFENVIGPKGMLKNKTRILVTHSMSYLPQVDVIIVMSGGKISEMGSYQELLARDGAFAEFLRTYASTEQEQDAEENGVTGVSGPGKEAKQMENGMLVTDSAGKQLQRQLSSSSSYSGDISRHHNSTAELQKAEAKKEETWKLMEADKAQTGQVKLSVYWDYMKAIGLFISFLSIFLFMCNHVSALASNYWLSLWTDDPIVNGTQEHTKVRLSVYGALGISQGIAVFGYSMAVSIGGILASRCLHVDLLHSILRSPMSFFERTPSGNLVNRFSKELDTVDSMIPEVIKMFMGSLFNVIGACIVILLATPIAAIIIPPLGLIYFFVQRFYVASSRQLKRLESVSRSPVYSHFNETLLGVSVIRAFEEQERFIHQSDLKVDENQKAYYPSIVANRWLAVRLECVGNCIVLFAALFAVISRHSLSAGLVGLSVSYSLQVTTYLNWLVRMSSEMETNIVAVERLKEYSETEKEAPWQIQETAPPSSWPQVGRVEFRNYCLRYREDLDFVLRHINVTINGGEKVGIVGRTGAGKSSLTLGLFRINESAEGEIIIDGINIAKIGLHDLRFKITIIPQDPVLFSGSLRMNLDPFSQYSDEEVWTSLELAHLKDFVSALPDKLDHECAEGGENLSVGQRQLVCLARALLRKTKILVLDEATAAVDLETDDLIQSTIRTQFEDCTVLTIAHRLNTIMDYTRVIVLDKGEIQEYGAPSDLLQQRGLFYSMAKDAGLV
Chain of ATP-dependent translocase ABCB1 (P08183 whole entry): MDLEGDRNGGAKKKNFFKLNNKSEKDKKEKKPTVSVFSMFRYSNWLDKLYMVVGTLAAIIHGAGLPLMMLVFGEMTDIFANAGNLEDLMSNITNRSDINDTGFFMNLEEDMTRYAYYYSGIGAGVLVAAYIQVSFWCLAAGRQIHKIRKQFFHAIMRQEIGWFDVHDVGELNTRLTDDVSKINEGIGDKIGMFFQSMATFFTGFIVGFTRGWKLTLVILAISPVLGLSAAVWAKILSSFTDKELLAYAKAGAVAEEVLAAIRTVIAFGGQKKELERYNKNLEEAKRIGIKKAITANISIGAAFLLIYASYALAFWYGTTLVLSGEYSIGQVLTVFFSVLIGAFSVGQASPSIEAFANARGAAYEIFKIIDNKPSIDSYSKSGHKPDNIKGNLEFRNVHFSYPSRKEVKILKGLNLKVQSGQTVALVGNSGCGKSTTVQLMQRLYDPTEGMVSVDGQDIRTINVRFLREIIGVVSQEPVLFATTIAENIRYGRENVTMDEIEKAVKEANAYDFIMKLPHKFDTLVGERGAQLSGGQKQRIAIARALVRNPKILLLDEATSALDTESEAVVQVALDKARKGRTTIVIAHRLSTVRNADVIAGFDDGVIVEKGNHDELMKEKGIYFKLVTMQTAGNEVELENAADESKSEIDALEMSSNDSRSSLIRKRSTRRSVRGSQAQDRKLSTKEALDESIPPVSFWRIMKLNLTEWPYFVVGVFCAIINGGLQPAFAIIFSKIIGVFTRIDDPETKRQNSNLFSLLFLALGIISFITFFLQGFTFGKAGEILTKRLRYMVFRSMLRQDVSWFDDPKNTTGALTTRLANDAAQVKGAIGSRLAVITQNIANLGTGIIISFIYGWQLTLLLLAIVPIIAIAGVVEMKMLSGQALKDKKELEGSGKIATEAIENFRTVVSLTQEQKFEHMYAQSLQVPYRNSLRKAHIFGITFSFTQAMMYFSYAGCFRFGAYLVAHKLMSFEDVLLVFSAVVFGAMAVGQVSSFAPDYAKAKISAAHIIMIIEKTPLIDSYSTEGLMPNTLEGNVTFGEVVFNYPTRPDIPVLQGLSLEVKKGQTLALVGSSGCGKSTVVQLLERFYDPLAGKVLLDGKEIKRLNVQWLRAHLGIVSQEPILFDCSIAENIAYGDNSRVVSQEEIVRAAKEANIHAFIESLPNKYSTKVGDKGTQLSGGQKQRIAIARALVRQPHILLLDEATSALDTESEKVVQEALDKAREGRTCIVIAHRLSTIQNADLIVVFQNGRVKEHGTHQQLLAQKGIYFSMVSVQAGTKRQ

In the case of `COc1cccc(OC)c1/C=C/C(=O)c1ccc(C(=O)/C=C/c2c(OC)cccc2OC)cc1`, the concentration for a half-maximal effect (EC50) is 15 nM in data set [1], 210 nM in [4], 126 nM in data set [11] and 200 nM in data set [12]. For the same compound, the fold induction at 0.5 h in data set [2] was determined as 1.6. Besides, the “inhibition (INH)” value is reported as “Active” in [3], “Not Active” in data set [5], “Not Active” in [13] and “Not Active” in data set [14]. The IC50 in [6] was 190 nM. For the same compound, the Activity entry in data set [7] is “Non-toxic”. The “Ratio EC50” value in data set [8] and in data set [10] was 3 each time. The inhibition at 0.5 h, 5 µM in data set [9] amounted to 108%.

As a reminder, the EC50 is the concentration that produces a half-maximal response. As usually defined, the IC50 is the concentration needed to halve the response being measured. Low values mean greater potency, high ones weaker potency. Broadly, the inhibition is the drop in the measured response relative to a control, in per cent.

The record behind these values is ChEMBL document CHEMBL3232774, “Symmetric bis-chalcones as a new type of breast cancer resistance protein inhibitors with a mechanism different from that of chromones” (J Med Chem, 2014).
